Test results reported in PMC7729387 (Journal of Antimicrobial Chemotherapy, 2020).
Converted amounts (≈) assume the structure as drawn. Where two headings read alike, the source gives them in different places.

Experiments:
A/WSN/33 (H1N1) strain [1] = test: PK/PD analysis, linear model; format: in vivo, influenza A(H1N1) virus (BALB/c mice); conditions: y = virus titre (log10 TCID50/mL)
[2] = tested on: type A and type B virus strains; conditions: cited from earlier work
[3] = PK of baloxavir acid after oral baloxavir marboxil in A/WSN/33-infected mice; format: in vivo, BALB/c mice
How it was run: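 A/WSN/33-infected BALB/c mice each received a single oral dose of the prodrug at 0.5, 1.5, 5, 15 or 50 mg/kg. Blood was taken at 0.5–12 h, three mice per dose per timepoint. Plasma active acid and prodrug were measured by LC-MS/MS.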

[4] = PK of baloxavir acid after subcutaneous baloxavir acid in A/WSN/33-infected mice; format: in vivo, BALB/c mice; conditions: sc baloxavir acid 0.125, 0.5, 2 and 8 mg/kg
A/WSN/33 (H1N1) strain [5] = test: PK/PD analysis, sigmoid Emax model; format: in vivo, influenza A(H1N1) virus (BALB/c mice); conditions: for E max (estimate) / E 0 (estimate): y = virus titre (log10 TCID50/mL)
How it was run: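 A/WSN/33-infected BALB/c mice were dosed subcutaneously from day 5 at 0.0625–8 mg/kg q24h, q12h or q6h for 1 day, five per group, in Tween 80/copolymer carbonate vehicle at pH ~9. Lung titres were read 24 h later by MDCK TCID50. PK parameters came from mean plasma levels after single 0.125–8 mg/kg doses, scaled for 0.0625–4 mg/kg. A sigmoid Emax model was fitted to individual-mouse titres and judged by adjusted R².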

A/WSN/33 (H1N1) strain [6] = format: in vivo, influenza A(H1N1) virus (BALB/c mice)
[7] = humans; single-dose oral baloxavir marboxil; cited from earlier work
[8] = tested on: type A and type B virus strains; conditions: plaque-reduction assay; cited from earlier work
[9] = tested on: A/Osaka/129/2009 (H1N1pdm09); design: species or system influenza A(H1N1)pdm09 virus (BALB/c mice); conditions: mouse, in vivo, po, 5 mg/kg
influenza A virus = conditions: 10 mg/kg, q24h daily, nude mice; cited from earlier work
influenza virus = conditions: cited from earlier work
B/Hong Kong/5/72 = format: in vivo, influenza type B virus (BALB/c mice); conditions: oral 15 mg/kg twice daily
A/Hong Kong/8/68 (H3N2) = format: in vivo, influenza A(H3N2) virus (BALB/c mice); conditions: oral 15 mg/kg twice daily
[10] = BXA in plasma, oral BXM 0.5 mg/kg
[11] = BXA in plasma, oral BXM 1.5 mg/kg
[12] = BXA in plasma, oral BXM 5 mg/kg
[13] = BXA in plasma, oral BXM 15 mg/kg
[14] = BXA in plasma, oral BXM 50 mg/kg
[15] = 24 h after single-dose oral treatment, patients with uncomplicated influenza, ref Phase 3 baloxavir marboxil studies
[16] = […], 24 h after initial dosing, 15 mg/kg

## O=C1c2c(O)c(=O)ccn2N([C@@H]2c3ccccc3SCc3c2ccc(F)c3F)[C@@H]2COCCN12 [baloxavir acid]
A/WSN/33 (H1N1) strain [1]; x = T >2 (h)
  E 0 (estimate): 5.141
A/WSN/33 (H1N1) strain [1]; x = T >10 (h)
  E 0 (estimate): 4.095
A/WSN/33 (H1N1) strain [1]; x = T >50 (h)
  E 0 (estimate): 3.569
[2]
  inhibitory values, type A more potent than type B virus strains: 4- to 5 fold
[3]; BXA in plasma after oral baloxavir marboxil 0.5–50 mg/kg
  plasma exposure versus dose: increased dose proportionally up to 15 mg/kg
[3]; [10]
  AUC0–12: 22.0 ng·h/mL
  AUC0–∞: 22.7 ng·h/mL
  C max: 5.05 ng/mL
  T max: 1.00 h
[3]; BXA in plasma, oral BXM 0.5 mg/kg, t½,4–10 h
  t ½,z: 2.24 h
[3]; [11]
  AUC0–12: 62.6 ng·h/mL
  AUC0–∞: 66.1 ng·h/mL
  C max: 14.3 ng/mL
  T max: 1.00 h
[3]; BXA in plasma, oral BXM 1.5 mg/kg, t½,6–12 h
  t ½,z: 2.56 h
[3]; [12]
  AUC0–12: 242 ng·h/mL
  AUC0–∞: 252 ng·h/mL
  C max: 45.7 ng/mL
  T max: 0.500 h
[3]; BXA in plasma, oral BXM 5 mg/kg, t½,6–12 h
  t ½,z: 2.45 h
[3]; [13]
  AUC0–12: 648 ng·h/mL
  AUC0–∞: 670 ng·h/mL
  C max: 175 ng/mL
  T max: 0.500 h
[3]; BXA in plasma, oral BXM 15 mg/kg, t½,6–12 h
  t ½,z: 2.26 h
[3]; [14]
  AUC0–12: 1580 ng·h/mL
  AUC0–∞: 1690 ng·h/mL
  C max: 284 ng/mL
  T max: 2.00 h
[3]; BXA in plasma, oral BXM 50 mg/kg, t½,6–12 h
  t ½,z: 3.14 h
[3]; BXA in plasma, oral baloxavir marboxil 0.5–50 mg/kg, range over doses
  t½,z (half-life in mouse plasma): 2.24 to 3.14 h
[4]
  plasma concentration versus dose: increased dose proportionally from 0.125 to 8 mg/kg
A/WSN/33 (H1N1) strain [5]; x = AUC0–24 (ng·h/mL)
  E max (estimate): 1.091
A/WSN/33 (H1N1) strain [5]; x = C 24
  EC50 (estimate): 4.767 ng/mL (≈ 9.86 nM)
A/WSN/33 (H1N1) strain [5]; x = C 24 (ng/mL)
  E 0 (estimate): 3.928
  E max (estimate): 1.499
A/WSN/33 (H1N1) strain [5]; x = C max
  EC50 (estimate): 42.528 ng/mL (≈ 88 nM)
A/WSN/33 (H1N1) strain [5]; x = C max (ng/mL)
  E 0 (estimate): 3.806
  E max (estimate): 1.022
A/WSN/33 (H1N1) strain [5]; x = C τ
  EC50 (estimate): 4.108 ng/mL (≈ 8.5 nM)
A/WSN/33 (H1N1) strain [5]; x = C τ (ng/mL)
  E 0 (estimate): 3.958
  E max (estimate): 1.554
A/WSN/33 (H1N1) strain [5]; x = T >50 (h)
  E 0 (estimate): 3.588
  E max (estimate): 1.913
A/WSN/33 (H1N1) strain [6]; […], 24 h post-treatment initiation, all groups
  virus titres versus vehicle or oseltamivir phosphate 5 eq mg/kg, q12h: numerically lower
[7]
  half-life in plasma compared with that in mice: > 10 fold
[8]
  inhibitory values, type A more potent than type B virus strains: 6- to 12 fold

## COC(=O)OCOc1c2n(ccc1=O)N([C@@H]1c3ccccc3SCc3c1ccc(F)c3F)[C@@H]1COCCN1C2=O [baloxavir marboxil]
[9]
  virus titre reduction in mice infected with the H1N1pdm09 strain: ≥ 100 fold
[3]; after oral baloxavir marboxil, data not shown
  baloxavir marboxil in plasma: undetectable in almost all infected mice
Influenza A virus
  clearance of virus from the respiratory organs: did not clear the virus from the respiratory organs
Influenza virus; [15]
  greater viral load reduction than after oseltamivir phosphate: 2.0 log10 TCID50/mL
  greater viral load reduction than after placebo: 3.5 log10 TCID50/mL
Influenza virus; type A virus infections
  Symptom resolution: faster with baloxavir marboxil than placebo, but not oseltamivir phosphate
B/Hong Kong/5/72
  decrease in virus titre compared with oseltamivir phosphate at 5 eq mg/kg: 0.97 log10 TCID50/mL
A/WSN/33 (H1N1) strain [6]; [16]
  virus titres declined compared with oseltamivir phosphate 5 or 50 eq mg/kg, q12h: 2 log10 TCID50/mL
  virus titres declined compared with vehicle: > 3 log10 TCID50/mL
A/WSN/33 (H1N1) strain [6]; mouse, in vivo, po, 1.5 mg/kg
  virus titres compared with the clinically equivalent or higher dose of oseltamivir phosphate: significantly reduced virus titres
A/WSN/33 (H1N1) strain [6]; mouse, in vivo, po, 5 mg/kg
  Lung virus titres versus each NAI or favipiravir: significantly lower
A/WSN/33 (H1N1) strain [6]; oral 15 mg/kg twice daily
  decrease in virus titre compared with oseltamivir phosphate at 5 eq mg/kg: 2.64 log10 TCID50/mL
A/Hong Kong/8/68 (H3N2)
  decrease in virus titre compared with oseltamivir phosphate at 5 eq mg/kg: 2.16 log10 TCID50/mL

## CCOC(=O)C1=C[C@@H](OC(CC)CC)[C@H](NC(C)=O)[C@@H](N)C1 [oseltamivir phosphate, reference compound]
A/WSN/33 (H1N1) strain [6]; mouse, in vivo
  reduction in virus titres compared with vehicle: 0.5–1 log10
